Measured values pooled from the literature.
Protocols differ between the studies behind these lines.
EPHX2: Bifunctional epoxide hydrolase 2 (EPHX2, Homo sapiens, UniProt P34913)
Maoa: Amine oxidase [flavin-containing] A (Maoa, Mus musculus, UniProt Q64133)
DDB1: DNA damage-binding protein 1 (DDB1, Homo sapiens, UniProt Q16531)

S=C=NCCc1ccccc1
IC50 (EPHX2; enzyme activity, inhibitor, fluorescence): 7500 nM

CC[C@H](C)[C@@H]1NC(=O)[C@H](CC(=O)O)NC(=O)[C@H]([C@@H](C)O)NC(=O)[C@@H]2CSSC[C@@H]3NC(=O)[C@H](CC(C)C)NC(=O)[C@H](CC(N)=O)NC(=O)[C@H](CC(C)C)NC(=O)[C@H](CCCNC(=N)N)NC(=O)[C@H](Cc4ccc(O)cc4)NC(=O)[C@H](CCCCN)NC(=O)[C@H](CCSC)NC(=O)[C@H](CO)NC(=O)[C@H]([C@@H](C)O)NC(=O)[C@H](CCCNC(=N)N)NC(=O)[C@H](CSSC[C@H](NC(=O)[C@H]([C@@H](C)O)NC(=O)[C@H](CCCCN)NC(=O)[C@H](CCCNC(=N)N)NC3=O)C(=O)NCC(=O)N[C@@H](CO)C(=O)N[C@H](C(=O)O)CSSC[C@H](NC(=O)[C@@H](NC(=O)[C@@H](N)CCCNC(=N)N)[C@@H](C)O)C(=O)N[C@@H](CCCCN)C(=O)N[C@@H](CC(=O)O)C(=O)N[C@@H](CC(C)C)C(=O)N[C@@H]([C@@H](C)CC)C(=O)N3CCC[C@H]3C(=O)N[C@@H](C(C)C)C(=O)N[C@@H](CO)C(=O)N[C@@H](CCC(=O)O)C(=O)N2)NC(=O)[C@H](CCCNC(=N)N)NC1=O
Ki (Potassium voltage-gated channel subfamily A member 2 (KCNA2, Homo sapiens, UniProt P16389); ion current, inhibitor, two-electrode voltage clamp; oocytes): 2.5 nM

C[S+]([O-])CCCN=C=S (stereo not shown)
IC50 (EPHX2; enzyme activity, inhibitor, fluorescence): 20200 nM

Cc1ccc(F)c(CNS(=O)(=O)c2cccc3cccnc23)c1
IC50 (Maoa; enzyme activity, inhibitor, fluorescence): 2740 nM

O=C(C=Cc1ccccc1)Nc1cc(-c2ccnc(N3CCC(O)CC3)c2)ccn1
Kd (Estrogen receptor beta (ESR2, Homo sapiens, UniProt Q92731); binding, SPR): 1630 nM

C#CCN(C)CCCOc1ccc(Cl)cc1Cl
IC50 (Maoa; enzyme activity, inhibitor, fluorescence): 45 nM

CC[C@H](C)[C@H](NC(=O)[C@H](CO)NC(=O)[C@H](CCC(N)=O)NC(=O)CNC(=O)[C@H](CC(C)C)NC(=O)[C@H](CO)NC(=O)[C@H](CO)NC(=O)[C@H](CCCCN)NC(=O)[C@H](Cc1ccc(O)cc1)NC(=O)[C@@H](NC(=O)[C@H](Cc1ccc(O)cc1)NC(=O)[C@H](Cc1c[nH]cn1)NC(=O)[C@H](CC(C)C)NC(=O)[C@@H](NC(=O)[C@H](CO)NC(=O)[C@@H](NC(=O)[C@H](CCC(N)=O)NC(=O)CN)[C@@H](C)O)[C@@H](C)CC)[C@@H](C)CC)C(=O)N[C@@H](Cc1c[nH]cn1)C(=O)N[C@@H](C)C(=O)N[C@@H](CCC(N)=O)C(=O)N[C@@H](CC(C)C)C(=O)N[C@@H](CCCNC(=N)N)C(=O)N[C@@H](CCC(N)=O)C(=O)N[C@@H](CS)C(=O)N[C@@H](CC(C)C)C(=O)NCC(=O)NCC(=O)NCC(=O)NCC(=O)O
IC50 (DDB1; cell-free assay, FP; pH 7.5): 867 nM

COC(=O)c1cc(N(C)C(=O)c2ccn3ncc(-c4ccc(C(=O)O)cc4)c3c2)ccc1Cl
IC50 (Proto-oncogene tyrosine-protein kinase receptor Ret (RET, Homo sapiens, UniProt P07949); enzyme activity, inhibitor): > 30000 nM

CC[C@H](C)[C@H](NC(=O)[C@H](CCCCN)NC(=O)[C@@H](NC(=O)[C@H](CCCNC(=N)N)NC(=O)[C@H](CCC(=O)O)NC(=O)[C@H](CC(C)C)NC(=O)[C@H](CCC(N)=O)NC(=O)[C@H](CCCCN)NC(=O)[C@H](CC(C)C)NC(=O)[C@@H](NC(=O)[C@H](Cc1c[nH]cn1)NC(=O)[C@H](CCC(=O)O)NC(=O)[C@@H](N)CCCNC(=N)N)C(C)C)C(C)C)C(=O)N[C@@H](CO)C(=O)NCC(=O)N[C@@H](CCC(N)=O)C(=O)N[C@@H](CC(C)C)C(=O)N[C@@H](CO)C(=O)N1CCC[C@H]1C(=O)N[C@@H](CCCNC(=N)N)C(=O)N[C@@H](CC(C)C)C(=O)N[C@@H](Cc1ccccc1)C(=O)N[C@@H](CCCNC(=N)N)C(=O)N[C@@H](CCCCN)C(=O)N[C@@H](CC(C)C)C(=O)N1CCC[C@H]1C(=O)N1CCC[C@H]1C(=O)N[C@@H](CCCNC(=N)N)C(=O)N[C@H](C(=O)N[C@@H](CS)C(=O)N[C@H](C(=O)N[C@@H](CO)C(=O)O)C(C)C)C(C)C
IC50 (DDB1; cell-free assay, FP; pH 7.5): 58 nM

CNC(=O)c1ccc(-c2cnn3ccc(C(=O)N(C)c4ccc(Cl)c(C(=O)O)c4)cc23)cc1
IC50 (Tyrosine-protein kinase JAK2 (JAK2, Homo sapiens, UniProt O60674); enzyme activity, inhibitor): > 30000 nM
